Data published in ChEMBL document CHEMBL3856209, “Novel pyrazolopyridine derivatives as potential angiogenesis inhibitors: Synthesis, biological evaluation and transcriptome-based mechanistic analysis” (Eur J Med Chem, 2016).
Activity calls are given as the source filed them. The calls are words filed in the database; no cut-off is given here.

Key:
HUVEC [1] = test: Inhibition of VEGF-165-induced HUVEC chemotactic migration at 0.2 to 2 uM after 6 hrs by transwell assay; type: functional, cell-based; conditions: Homo sapiens
Summary of the method: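 Serum-starved HUVEC were pre-treated overnight with compound or vehicle in 5% FBS medium. Cells were then seeded at 6×10^4 per upper Transwell chamber (8 µm pores) and migrated for 6 h toward VEGF-165 (50 ng/mL) or starvation medium. Migrated cells were ethanol-fixed, stained with H&E and counted in five fields per well. Results are % of control from at least two independent experiments.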

HUVEC [2] = test: Effect on DLGAP5 gene expression in serum-starved HUVEC after 6 hrs by microarray analysis relative to control; type: functional, Homo sapiens
Summary of the method: (§1)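 Confluent, serum-starved HUVEC (pooled from 3–5 donors, passage ≤4) treated with 2 μM compound or vehicle with 2.5% FBS for 6 h or 24 h. Total RNA hybridized to Illumina Human-HT12 arrays. Data were background-corrected, vst-transformed and rsn-normalized. Hits called by moderated paired t-test versus DMSO-treated cells, p < 0.05 and log2 fold change >|0.5|.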

HUVEC [3] = test: Effect on GNG12 gene expression in serum-starved HUVEC after 6 hrs by microarray analysis relative to control; type: functional, Homo sapiens; summary of the method: as §1
HUVEC [4] = test: Effect on KIF22 gene expression in serum-starved HUVEC after 6 hrs by microarray analysis relative to control; type: functional, Homo sapiens
Summary of the method: (§2)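 Serum-starved confluent HUVEC (pooled from 3–5 donors, passage ≤4) were treated with 2 μM compound or vehicle in 2.5% FBS for 6 h or 24 h, and total RNA was isolated. Hybridization was on Illumina Human-HT12. Data were processed with bgAdjust, vst and rsn normalization. Changes versus DMSO were called by moderated paired t-test at p < 0.05 and |log2 fold change| > 0.5.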

HUVEC [5] = test: Effect on DLGAP5 gene expression in serum-starved HUVEC after 24 hrs by microarray analysis relative to control; type: functional, Homo sapiens; summary of the method: as §1
HUVEC [6] = test: Effect on MMP1 gene expression in serum-starved HUVEC after 24 hrs by microarray analysis relative to control; type: functional, Homo sapiens; summary of the method: as §2
HUVEC [7] = test: Effect on RNA28S5 gene expression in serum-starved HUVEC after 24 hrs by microarray analysis relative to control; type: functional, Homo sapiens; summary of the method: as §2
HUVEC [8] = test: Effect on DLC1 gene expression in serum-starved HUVEC after 6 hrs by microarray analysis relative to control; type: functional, Homo sapiens; summary of the method: as §1
HUVEC [9] = test: Effect on DLC1 gene expression in serum-starved HUVEC after 24 hrs by microarray analysis relative to control; type: functional, Homo sapiens; summary of the method: as §1
HUVEC [10] = test: Effect on MSMP gene expression in serum-starved HUVEC after 6 hrs by microarray analysis relative to control; type: functional, Homo sapiens; summary of the method: as §2
HUVEC [11] = test: Effect on MSMP gene expression in serum-starved HUVEC after 24 hrs by microarray analysis relative to control; type: functional, Homo sapiens; summary of the method: as §2
HUVEC [12] = test: Effect on CALD1 gene expression in serum-starved HUVEC after 6 hrs by microarray analysis relative to control; type: functional, Homo sapiens
Summary of the method: (§3)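 Serum-starved confluent HUVEC treated with 2 μM compound or DMSO in 2.5% FBS for 6 h or 24 h; RNA hybridized to Illumina Human-HT12 arrays. Data background-corrected, vst-transformed and rsn-normalized. Differential probes called by moderated paired t-test (limma) at p < 0.05 and log2 fold change >|0.5| vs DMSO.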

HUVEC [13] = test: Effect on CCNB2 gene expression in serum-starved HUVEC after 6 hrs by microarray analysis relative to control; type: functional, Homo sapiens; summary of the method: as §3
HUVEC [14] = test: Effect on ERAP2 gene expression in serum-starved HUVEC after 6 hrs by microarray analysis relative to control; type: functional, Homo sapiens; summary of the method: as §1
HUVEC [15] = test: Effect on KIFC1 gene expression in serum-starved HUVEC after 6 hrs by microarray analysis relative to control; type: functional, Homo sapiens; summary of the method: as §2
HUVEC [16] = test: Effect on PTTG1 gene expression in serum-starved HUVEC after 6 hrs by microarray analysis relative to control; type: functional, Homo sapiens; summary of the method: as §2
HUVEC [17] = test: Effect on PTTG3P gene expression in serum-starved HUVEC after 6 hrs by microarray analysis relative to control; type: functional, Homo sapiens
Summary of the method: (§4)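 Confluent serum-starved HUVEC (primary, pooled from 3–5 donors, passage ≤4) treated with 2 μM compound or DMSO vehicle in 2.5% FBS for 6 h or 24 h. Total RNA hybridized to Illumina Human-HT12 arrays, background-corrected, vst-transformed and rsn-normalized. Differential expression versus DMSO by moderated paired t-test (p < 0.05, |log2 fold change| > 0.5).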

HUVEC [18] = test: Effect on RNVU1-18 gene expression in serum-starved HUVEC after 6 hrs by microarray analysis relative to control; type: functional, Homo sapiens; summary of the method: as §2
HUVEC [19] = test: Effect on RNVU1-7 gene expression in serum-starved HUVEC after 6 hrs by microarray analysis relative to control; type: functional, Homo sapiens; summary of the method: as §4
HUVEC [20] = test: Effect on SPC24 gene expression in serum-starved HUVEC after 6 hrs by microarray analysis relative to control; type: functional, Homo sapiens; summary of the method: as §4
HUVEC [21] = test: Effect on ZWINT gene expression in serum-starved HUVEC after 6 hrs by microarray analysis relative to control; type: functional, Homo sapiens; summary of the method: as §2
HUVEC [22] = test: Effect on ASPM gene expression in serum-starved HUVEC after 24 hrs by microarray analysis relative to control; type: functional, Homo sapiens; summary of the method: as §3
HUVEC [23] = test: Effect on BIRC5 gene expression in serum-starved HUVEC after 24 hrs by microarray analysis relative to control; type: functional, Homo sapiens; summary of the method: as §3
HUVEC [24] = test: Effect on CALD1 gene expression in serum-starved HUVEC after 24 hrs by microarray analysis relative to control; type: functional, Homo sapiens; summary of the method: as §3
HUVEC [25] = test: Effect on CCNB2 gene expression in serum-starved HUVEC after 24 hrs by microarray analysis relative to control; type: functional, Homo sapiens; summary of the method: as §3
HUVEC [26] = test: Effect on CDC20 gene expression in serum-starved HUVEC after 24 hrs by microarray analysis relative to control; type: functional, Homo sapiens; summary of the method: as §3
HUVEC [27] = test: Effect on CENPA gene expression in serum-starved HUVEC after 24 hrs by microarray analysis relative to control; type: functional, Homo sapiens; summary of the method: as §3
HUVEC [28] = test: Effect on ERAP2 gene expression in serum-starved HUVEC after 24 hrs by microarray analysis relative to control; type: functional, Homo sapiens; summary of the method: as §1
HUVEC [29] = test: Effect on KIFC1 gene expression in serum-starved HUVEC after 24 hrs by microarray analysis relative to control; type: functional, Homo sapiens; summary of the method: as §2
HUVEC [30] = test: Effect on PTTG1 gene expression in serum-starved HUVEC after 24 hrs by microarray analysis relative to control; type: functional, Homo sapiens; summary of the method: as §4
HUVEC [31] = test: Effect on RNVU1-18 gene expression in serum-starved HUVEC after 24 hrs by microarray analysis relative to control; type: functional, Homo sapiens; summary of the method: as §4
HUVEC [32] = test: Effect on RNVU1-7 gene expression in serum-starved HUVEC after 24 hrs by microarray analysis relative to control; type: functional, Homo sapiens; summary of the method: as §4
HUVEC [33] = test: Effect on SPC24 gene expression in serum-starved HUVEC after 24 hrs by microarray analysis relative to control; type: functional, Homo sapiens; summary of the method: as §4
HUVEC [34] = test: Effect on UBE2C gene expression in serum-starved HUVEC after 24 hrs by microarray analysis relative to control; type: functional, Homo sapiens; summary of the method: as §4
HUVEC (Homo sapiens) [35] = test: Antiproliferative activity against human HUVEC cells assessed as decrease in VEGF-165-induced cell growth at 0.5 to 2 uM after 24 to 48 hrs by MTT assay
HUVEC (Homo sapiens) [36] = test: Antiproliferative activity against human HUVEC cells assessed as decrease in VEGF-165-induced cell growth at 0.5 to 2 uM after 24 to 48 hrs by CyQUANT cell proliferation assay

Structure (SMILES)	inhibition (HUVEC [1])	log2FC (HUVEC [5])	log2FC (HUVEC [6])	log2FC (HUVEC [7])	log2FC (HUVEC [8])	log2FC (HUVEC [9])	log2FC (HUVEC [10])	log2FC (HUVEC [11])	fold change (FC) (HUVEC [12])	log2FC (HUVEC [13])	fold change (FC) (HUVEC [14])	fold change (FC) (HUVEC [15])	log2FC (HUVEC [16])	log2FC (HUVEC [17])	log2FC (HUVEC [18])	log2FC (HUVEC [19])	log2FC (HUVEC [20])	log2FC (HUVEC [21])	log2FC (HUVEC [22])	log2FC (HUVEC [23])	further results
COc1ccc(Cn2nc(-c3ccccc3)c3cc(Nc4ccc(N5CCN(C)CC5)cc4)nc(N4CCNCC4)c32)cc1	Active	-0.516	-0.646	0.4902	0.3681	0.5215	-0.0154	-0.652													log2FC (HUVEC [2]): 0.2579; log2FC (HUVEC [3]): 0.6358; log2FC (HUVEC [4]): -0.0345
COc1ccc(Cn2nc(-c3ccccc3)c3cc(Cl)nc(N4CCNCC4)c32)cc1	Active			0.141	0.5758	-0.0926	-0.0237	-0.6932	0.5218	-0.1297	0.5171	0.0022	-0.1057	-0.1207	-0.6107	-0.5056	0.1186	0.1395	-0.5316	-0.6034	fold change (FC) (HUVEC [3]): 0.5853; log2FC (HUVEC [24]): 0.263; log2FC (HUVEC [25]): -0.5884; log2FC (HUVEC [26]): -0.6535; log2FC (HUVEC [27]): -0.5592; log2FC (HUVEC [28]): 0.2703; log2FC (HUVEC [29]): -0.5682; log2FC (HUVEC [30]): -0.6261; log2FC (HUVEC [31]): -0.1577; log2FC (HUVEC [32]): -0.1037; log2FC (HUVEC [33]): -0.732; log2FC (HUVEC [34]): -0.5278; Activity (HUVEC (Homo sapiens) [35]): Active; Activity (HUVEC (Homo sapiens) [36]): Active
COc1ccc(Cn2nc(-c3ccccc3)c3cc(Nc4ccc(N5CCN(C)CC5)cc4)nc(N4CCN(C)CC4)c32)cc1	Active	-0.8206	0.5814						0.5101	-0.1003	0.5068	-0.2068	-0.1804	-0.2702	-0.6156	-0.536	-0.1032	-0.3223	-0.6736	-0.6896	fold change (FC) (HUVEC [2]): 0.1107; fold change (FC) (HUVEC [4]): -0.1033; log2FC (HUVEC [24]): 0.0259; log2FC (HUVEC [25]): -0.7404; log2FC (HUVEC [26]): -0.9562; log2FC (HUVEC [27]): -0.6147; log2FC (HUVEC [28]): 0.0121; log2FC (HUVEC [29]): -0.6872; log2FC (HUVEC [30]): -0.8594; log2FC (HUVEC [31]): -0.0118; log2FC (HUVEC [32]): 0.1142; log2FC (HUVEC [33]): -0.7666; log2FC (HUVEC [34]): -0.9349; Activity (HUVEC (Homo sapiens) [35]): Active; Activity (HUVEC (Homo sapiens) [36]): Active
